Experimental data taken from ChEMBL document CHEMBL1158824, “Using jasplakinolide to turn on pathways that enable the isolation of new chaetoglobosins from Phomospis asparagi” (J Nat Prod, 2005).
The source made the active and inactive calls. The calls are words filed in the database; no cut-off is given here.

How the values were obtained:
[1] = tested on: MC-38; experiment: Cytotoxicity against mouse C38 cells assessed as zone units at 15 ug/disk by disk diffusion soft agar assay; format: functional
Outline: (§1)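 Disk diffusion soft agar colony formation assay at 15 μg/disk; cytotoxicity read as zone units. Cells: L1210 murine leukemia, C38 murine colon, CFU-GM normal bone marrow. Samples called solid tumor selective when the solid tumor zone exceeds the normal-cell or leukemia zone by more than 250 units.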

[2] = Cytotoxicity against mouse CFU-GM cells assessed as zone units at 15 ug/disk by disk diffusion soft agar assay; format: cell-based; outline: as §1
[3] = tested on: A10; experiment: Antimicrofilament activity in rat A10 cells assessed as loss of microfilament at 1 ug/ml by rhodamine-phalloidin staining; format: functional, cell-based
Outline: (§2)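 A-10 rat aortic smooth muscle cells treated with compound, then fixed; microfilament network scored as loss, additional loss, total loss, or cell loss, at the concentration given in each line.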

[4] = tested on: A10; experiment: Antimicrofilament activity in rat A10 cells assessed as loss of microfilament at 2.5 ug/ml by rhodamine-phalloidin staining; format: functional, cell-based; outline: as §2
[5] = tested on: A10; experiment: Antimicrofilament activity in rat A10 cells assessed as total loss of microfilament at 5 ug/ml by rhodamine-phalloidin staining; format: functional, cell-based; outline: as §2
[6] = tested on: L1210; experiment: Cytotoxicity against mouse L1210 cells assessed as zone units at 15 ug/disk by disk diffusion soft agar assay; format: functional; outline: as §1
[7] = tested on: A10; experiment: Antimicrofilament activity in rat A10 cells assessed as loss of microfilament at 10 ug/ml by rhodamine-phalloidin staining; format: functional, cell-based; outline: as §2
[8] = tested on: A10; experiment: Antimicrofilament activity in rat A10 cells assessed as cell loss at 10 ug/ml by rhodamine-phalloidin staining; format: functional, cell-based; outline: as §2
[9] = tested on: A10; experiment: Antimicrofilament activity in rat A10 cells assessed as loss of microfilament at 15 ug/ml by rhodamine-phalloidin staining; format: functional, cell-based; outline: as §2
[10] = tested on: A10; experiment: Antimicrofilament activity in rat A10 cells assessed as cell loss at 15 ug/ml by rhodamine-phalloidin staining; format: functional, cell-based; outline: as §2
[11] = tested on: A10; experiment: Antimicrofilament activity in rat A10 cells assessed as total loss of microfilament at 25 ug/ml by rhodamine-phalloidin staining; format: functional, cell-based; outline: as §2
[12] = tested on: A10; experiment: Antimicrofilament activity in rat A10 cells assessed as cell loss at 25 ug/ml by rhodamine-phalloidin staining; format: functional, cell-based; outline: as §2

| SMILES | Activity [1] [Zone units] | Activity [2] [Zone units] | Activity [3] | Activity [4] | Activity [5] | Activity [6] [Zone units] | Activity [7] | Activity [8] | Activity [9] | Activity [10] | Activity [11] | Activity [12] |
| --- | --- | --- | --- | --- | --- | --- | --- | --- | --- | --- | --- | --- |
| CC[C@@H]1C(C)=C[C@@H]2/C=C/C[C@H](C)/C=C(\C)[C@@H](O)[C@@H](O)/C=C/C(=O)[C@]23C(=O)N[C@@H]([C@H](C)c2c[nH]c4ccccc24)[C@H]13 | 400 | 500 | Active | Active | Active | 500 |  |  |  |  |  |  |
| CC[C@@H]1C(C)=C[C@@H]2/C=C/C[C@H](C)/C=C(\C)CC/C=C/C(=O)[C@]23C(=O)N[C@@H]([C@H](C)c2c[nH]c4ccccc24)[C@H]13 | 150 |  |  |  |  |  | Active | Active | Active | Active | Active | Active |
| CC[C@@H]1C(C)=C[C@@H]2/C=C/C[C@H](C)/C=C(\C)[C@@H](O)C(=O)/C=C/C(=O)[C@]23C(=O)N[C@@H]([C@H](C)c2c[nH]c4ccccc24)[C@H]13 | 350 | 250 |  |  |  | 250 |  |  |  |  |  |  |
